Data published in ChEMBL document CHEMBL1131460, “2-substituted (2SR)-2-amino-2-((1SR,2SR)-2-carboxycycloprop-1-yl)glycines as potent and selective antagonists of group II metabotropic glutamate receptors. 2. Effects of aromatic substitution, pharmacological characterization, and bioavailability” (J Med Chem, 1998).

Tests used:
[1] = test system: Rattus norvegicus; experiment: Area under curve was evaluated in rat brain when administered intraperitoneally at a dose of 10 mg/kg for 4 or 6 hours; format: ADME, organism-based; set-up: dose 10 mg/kg, route intraperitoneal; settings: in vivo, ip
[2] = test system: Rattus norvegicus; experiment: Area under curve was evaluated in rat brain when administered intraperitoneally at a dose of 10 mg/kg for infinite hours; format: ADME, organism-based; set-up: time infinity, dose 10 mg/kg, route intraperitoneal; settings: in vivo, ip
[3] = test system: Rattus norvegicus; experiment: Area under curve was evaluated in rat plasma when administered intraperitoneally at a dose of 10 mg/kg for 4 or 6 hours; format: ADME, organism-based; set-up: dose 10 mg/kg, route intraperitoneal; settings: in vivo, ip
In short: (§1)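 Male Fischer 344 rats were dosed at 10 mg/kg iv, 10 mg/kg ip, or 10 or 100 mg/kg po, with five rats per route and dose. One rat was sampled for blood and brain at each time: 0.25, 0.5, 1, 2 and 4 h after iv/ip, and 0.5, 1, 2, 4 and 6 h after po. Plasma and brain homogenates were derivatized, extracted and quantified by negative-ion chemical ionization GCMS (LOQ 100 pg/mL plasma, 1 ng/g brain).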

[4] = test system: Rattus norvegicus; experiment: Area under curve was evaluated in rat plasma when administered intravenously at a dose of 10 mg/kg for 4 or 6 hours; format: ADME, organism-based; set-up: dose 10 mg/kg, route intravenous; settings: in vivo, iv; in short: as §1
[5] = test system: Rattus norvegicus; experiment: Area under curve was evaluated in rat plasma when administered perorally at a dose of 100 mg/kg for 4 or 6 hours; format: ADME, organism-based; set-up: dose 100 mg/kg, route oral; settings: in vivo, po; in short: as §1
[6] = test system: Rattus norvegicus; experiment: Area under curve was evaluated in rat brain when administered perorally at a dose of 10 mg/kg for 4 or 6 hours; format: ADME, organism-based; set-up: dose 10 mg/kg, route oral; settings: in vivo, po
[7] = test system: Rattus norvegicus; experiment: Bioavailability was evaluated in rat plasma when administered intraperitoneally at a dose of 10 mg/kg; format: ADME, organism-based; settings: in vivo, ip
[8] = Maximum concentration achieved in rat brain when administered perorally at a dose of 100 mg/kg; format: ADME, organism-based; set-up: dose 100 mg/kg, route oral; settings: po
In short: (§2)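 Male Fischer 344 rats dosed iv or ip at 10 mg/kg, or orally at 10 or 100 mg/kg; five rats per route and dose. Blood and brain taken from one rat per time point (0.25, 0.5, 1, 2, 4 h after iv/ip; 0.5, 1, 2, 4, 6 h after po). Plasma and brain homogenates derivatized, extracted, assayed by negative-ion chemical ionization GCMS (LOQ 100 pg/mL plasma, 1 ng/g brain).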

[9] = Maximum concentration achieved in rat plasma when administered intraperitoneally at a dose of 10 mg/kg; format: ADME, organism-based; set-up: dose 10 mg/kg, route intraperitoneal; settings: ip; in short: as §2
[10] = Brain concentration after 1 hr at a dose of 10 mg/kg when administered intraperitoneally; settings: ip
[11] = Brain concentration after 4 hr at a dose of 10 mg/kg when administered perorally; settings: po
[12] = Brain concentration after 6 hr at a dose of 10 mg/kg when administered perorally; settings: po
[13] = Brain concentration after 2 hr at a dose of 10 mg/kg when administered intraperitoneally; settings: ip
[14] = Brain concentration after 0.5 h at a dose of 100 mg/kg when administered perorally; settings: po
[15] = Brain concentration after 0.5 hr at a dose of 10 mg/kg when administered intravenously; settings: iv
[16] = Plasma concentration after 1 hr at a dose of 10 mg/kg when administered intraperitoneally; settings: ip
[17] = Plasma concentration after 1 hr at a dose of 100 mg/kg when administered perorally; settings: po
[18] = Plasma concentration after 2 hr at a dose of 10 mg/kg when administered intraperitoneally; settings: ip
[19] = Plasma concentration after 4 hr at a dose of 10 mg/kg when administered intraperitoneally; settings: ip
[20] = Time of maximum concentration achieved in rat brain when administered intravenously at a dose of 10 mg/kg; format: ADME, organism-based; set-up: dose 10 mg/kg, route intravenous; settings: iv; in short: as §2
[21] = Time of maximum concentration achieved in rat plasma when administered intraperitoneally at a dose of 10 mg/kg; format: ADME, organism-based; set-up: dose 10 mg/kg, route intraperitoneal; settings: ip; in short: as §2
[22] = Time of maximum concentration achieved in rat plasma when administered intravenously at a dose of 10 mg/kg; format: ADME, organism-based; set-up: dose 10 mg/kg, route intravenous; settings: iv; in short: as §2
[23] = Time of maximum concentration achieved in rat plasma when administered perorally at a dose of 100 mg/kg; format: ADME, organism-based; set-up: dose 100 mg/kg, route oral; settings: po; in short: as §2
[24] = Half-life in rat brain when administered intraperitoneally at a dose of 10 mg/kg; format: ADME, organism-based; set-up: dose 10 mg/kg, route intraperitoneal; settings: ip
[25] = Binding affinity for Group II Metabotropic glutamate receptor was measured using [3H]glutamate in rat forebrain membranes; format: cell membranes, Membrane
In short: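 ACPD-sensitive [³H]glutamate binding to group II mGluRs in rat forebrain membranes, reported as IC50. Most values are single-point determinations; others are averages of two or three determinations. Values in parentheses are percent radioligand displacement at 1 μM.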

[26] = Half-life in rat brain when administered intravenously at a dose of 10 mg/kg; format: ADME, organism-based; set-up: dose 10 mg/kg, route intravenous; settings: iv
[27] = Time of maximum concentration achieved in rat brain when administered intraperitoneally at a dose of 10 mg/kg; format: ADME, organism-based; set-up: dose 10 mg/kg, route intraperitoneal; settings: ip; in short: as §2
[28] = Plasma concentration after 6 hr at a dose of 100 mg/kg when administered perorally; settings: po
[29] = Clearance rate in rat plasma when administered intraperitoneally at a dose of 10 mg/kg; format: ADME, organism-based; set-up: dose 10 mg/kg, route intraperitoneal; settings: ip, read-out: Clp (converted); in short: as §1
[30] = Maximum concentration achieved in rat plasma when administered perorally at a dose of 100 mg/kg; format: ADME, organism-based; set-up: dose 100 mg/kg, route oral; settings: po; in short: as §2
[31] = in vivo; settings: brain, iv, 10 mg/kg
[32] = in vivo; settings: brain, ip, 10 mg/kg
[33] = in vivo; settings: plasma, ip, 10 mg/kg
[34] = in vivo; settings: plasma, iv, 10 mg/kg

For `N[C@](CC1c2ccccc2Oc2ccccc21)(C(=O)O)[C@H]1C[C@@H]1C(=O)O`, the AUC [1] was 774 ng·h/mL, the AUC [2] was 1790 ng·h/mL and the AUC [3] was 12700 ng·h/mL. It also gave an AUC [4] of 8370 ng·h/mL, an AUC [5] of 1380 ng·h/mL and an AUC [6] of 26.4 ng·h/mL. The Bioavailabiility [7] was 152%, the Cmax [8] was 30 ng/g and the Cmax [9] was 14300 ng/mL. For the same compound, the concentration at 1 h [10] was 235 ng/g, the concentration at 4 h [11] was 7.4 ng/g and the concentration at 6 h [12] was 4.8 ng/g. It also gave a concentration at 2 h [13] of 202 ng/g, a concentration at 0.5 h [14] of 5.1 ng/g and a concentration at 0.5 h [15] of 243 ng/g. For the same compound, the concentration at 1 h [16] was 4570 ng/mL, the concentration at 1 h [17] was 475 ng/mL and the concentration at 2 h [18] was 1120 ng/mL. For the same compound, the concentration at 4 h [19] was 39.9 ng/mL, the Tmax [20] was 30 min and the Tmax [21] was 15 min. For the same compound, the Tmax [22] was 15 min, the Tmax [23] was 60 min and the half-life [24] was 285 min. For the same compound, the IC50 [25] was 2.9 nM, the half-life [26] was 326 min and the Tmax [27] was 30 min. For the same compound, the concentration at 6 h [28] was 102 ng/mL, the CL/F [29] was 13 mL/min/kg and the Cmax [30] was 475 ng/mL. For the same compound, the concentration at 1 h [31] was 188 ng/g, the concentration at 0.25 h [32] was 211 ng/g and the concentration at 0.25 h [33] was 14300 ng/mL. It also gave a concentration at 0.25 h [34] of 12000 ng/mL.
